# Laboratory results published in ChEMBL document CHEMBL5058577, “EUbOPEN Chemogenomics Library 2 (Multiplex)” (2022).
# System: U2OS
# Experiment: Multiplex assay against U2OS
# Type: toxicity, cell-based
# Settings: human
# Summary of the method: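 Live cells were stained at seeding with Hoechst33342, BioTracker Green Microtubule Cytoskeleton Dye, MitoTracker Red and Annexin V Alexa Fluor 680, then imaged on a CQ1 microscope at 37°C and 5% CO2 after compound addition. CellPathfinder machine-learning gating split cells into Hoechst high-intensity objects or normal cells. Normal cells were split into healthy, pyknosed or fragmented nuclei, and pyknosed cells into mitotic or apoptotic. Tubulin, mitochondrial-mass and membrane-permeability phenotypes are per cents of healthy-nucleus cells.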
# [1] = 12 h, 1 µM, compound concentration 1 uM, replicate 1
# [2] = 12 h, 1 µM, compound concentration 1 uM, replicate 2
# [3] = 12 h, 10 µM, compound concentration 10 uM, replicate 1
# [4] = 12 h, 10 µM, compound concentration 10 uM, replicate 2
# [5] = 24 h, 1 µM, compound concentration 1 uM, replicate 1
# [6] = 24 h, 1 µM, compound concentration 1 uM, replicate 2
# [7] = 24 h, 10 µM, compound concentration 10 uM, replicate 1
# [8] = 24 h, 10 µM, compound concentration 10 uM, replicate 2
# [9] = 48 h, 1 µM, compound concentration 1 uM, replicate 1
# [10] = 48 h, 1 µM, compound concentration 1 uM, replicate 2
# [11] = 48 h, 10 µM, compound concentration 10 uM, replicate 1
# [12] = 48 h, 10 µM, compound concentration 10 uM, replicate 2
smiles,measurement,setting,value
CC(C)c1noc(N2CCC(COc3ccc(-c4ccc(S(C)(=O)=O)cc4)nc3)CC2)n1 [GSK-1292263],Population Apoptotic (%),[1],72%
same,Population Fragmented Nuclei (%),[1],27%
same,Population Healthy Nuclei (%),[1],62%
same,Population Hoechst High Intensity Objects (%),[1],2%
same,Population Membrane Permeable-Phenotype (%),[1],3%
same,Population Mitochondria Different-Phenotype (%),[1],2%
same,Population Mitotic Cells (%),[1],27%
same,Population Normal (%),[1],97%
same,Population Pyknosed Nuclei (%),[1],10%
same,Population Tubulin-Different-Phenotype (%),[1],0%
same,Total Cell Count,[1],177
same,Population Apoptotic (%),[2],100%
same,Population Fragmented Nuclei (%),[2],16%
same,Population Healthy Nuclei (%),[2],77%
same,Population Hoechst High Intensity Objects (%),[2],1%
same,Population Membrane Permeable-Phenotype (%),[2],4%
same,Population Mitochondria Different-Phenotype (%),[2],0%
same,Population Mitotic Cells (%),[2],0%
same,Population Normal (%),[2],98%
same,Population Pyknosed Nuclei (%),[2],5%
same,Population Tubulin-Different-Phenotype (%),[2],2%
same,Total Cell Count,[2],114
same,Population Apoptotic (%),[3],90%
same,Population Fragmented Nuclei (%),[3],31%
same,Population Healthy Nuclei (%),[3],60%
same,Population Hoechst High Intensity Objects (%),[3],2%
same,Population Membrane Permeable-Phenotype (%),[3],10%
same,Population Mitochondria Different-Phenotype (%),[3],6%
same,Population Mitotic Cells (%),[3],10%
same,Population Normal (%),[3],97%
same,Population Pyknosed Nuclei (%),[3],7%
same,Population Tubulin-Different-Phenotype (%),[3],6%
same,Total Cell Count,[3],262
same,Population Apoptotic (%),[4],100%
same,Population Fragmented Nuclei (%),[4],20%
same,Population Healthy Nuclei (%),[4],73%
same,Population Hoechst High Intensity Objects (%),[4],0%
same,Population Mitochondria Different-Phenotype (%),[4],8%
same,Population Mitotic Cells (%),[4],0%
same,Population Normal (%),[4],100%
same,Population Pyknosed Nuclei (%),[4],5%
same,Total Cell Count,[4],134
same,Population Apoptotic (%),[5],63%
same,Population Fragmented Nuclei (%),[5],32%
same,Population Healthy Nuclei (%),[5],57%
same,Population Hoechst High Intensity Objects (%),[5],1%
same,Population Membrane Permeable-Phenotype (%),[5],5%
same,Population Mitochondria Different-Phenotype (%),[5],2%
same,Population Mitotic Cells (%),[5],36%
same,Population Normal (%),[5],98%
same,Population Pyknosed Nuclei (%),[5],9%
same,Population Tubulin-Different-Phenotype (%),[5],3%
same,Total Cell Count,[5],236
same,Population Apoptotic (%),[6],66%
same,Population Fragmented Nuclei (%),[6],15%
same,Population Healthy Nuclei (%),[6],77%
same,Population Hoechst High Intensity Objects (%),[6],0%
same,Population Membrane Permeable-Phenotype (%),[6],2%
same,Population Mitotic Cells (%),[6],33%
same,Population Normal (%),[6],99%
same,Population Pyknosed Nuclei (%),[6],6%
same,Population Tubulin-Different-Phenotype (%),[6],1%
same,Total Cell Count,[6],145
same,Population Apoptotic (%),[7],92%
same,Population Fragmented Nuclei (%),[7],25%
same,Population Healthy Nuclei (%),[7],65%
same,Population Hoechst High Intensity Objects (%),[7],0%
same,Population Membrane Permeable-Phenotype (%),[7],10%
same,Population Mitochondria Different-Phenotype (%),[7],3%
same,Population Mitotic Cells (%),[7],7%
same,Population Normal (%),[7],99%
same,Population Pyknosed Nuclei (%),[7],9%
same,Population Tubulin-Different-Phenotype (%),[7],3%
same,Total Cell Count,[7],284
same,Population Apoptotic (%),[8],66%
same,Population Fragmented Nuclei (%),[8],15%
same,Population Healthy Nuclei (%),[8],75%
same,Population Hoechst High Intensity Objects (%),[8],2%
same,Population Membrane Permeable-Phenotype (%),[8],6%
same,Population Mitochondria Different-Phenotype (%),[8],5%
same,Population Mitotic Cells (%),[8],33%
same,Population Normal (%),[8],97%
same,Population Pyknosed Nuclei (%),[8],8%
same,Population Tubulin-Different-Phenotype (%),[8],2%
same,Total Cell Count,[8],143
same,Population Apoptotic (%),[9],77%
same,Population Fragmented Nuclei (%),[9],23%
same,Population Healthy Nuclei (%),[9],69%
same,Population Hoechst High Intensity Objects (%),[9],2%
same,Population Membrane Permeable-Phenotype (%),[9],3%
same,Population Mitochondria Different-Phenotype (%),[9],3%
same,Population Mitotic Cells (%),[9],22%
same,Population Normal (%),[9],97%
same,Population Pyknosed Nuclei (%),[9],6%
same,Population Tubulin-Different-Phenotype (%),[9],2%
same,Total Cell Count,[9],339
same,Population Apoptotic (%),[10],90%
same,Population Fragmented Nuclei (%),[10],15%
same,Population Healthy Nuclei (%),[10],74%
same,Population Hoechst High Intensity Objects (%),[10],1%
same,Population Membrane Permeable-Phenotype (%),[10],6%
same,Population Mitochondria Different-Phenotype (%),[10],2%
same,Population Mitotic Cells (%),[10],10%
same,Population Normal (%),[10],98%
same,Population Pyknosed Nuclei (%),[10],10%
same,Population Tubulin-Different-Phenotype (%),[10],1%
same,Total Cell Count,[10],201
same,Population Apoptotic (%),[11],87%
same,Population Fragmented Nuclei (%),[11],22%
same,Population Healthy Nuclei (%),[11],68%
same,Population Hoechst High Intensity Objects (%),[11],4%
same,Population Membrane Permeable-Phenotype (%),[11],6%
same,Population Mitochondria Different-Phenotype (%),[11],2%
same,Population Mitotic Cells (%),[11],12%
same,Population Normal (%),[11],95%
same,Population Pyknosed Nuclei (%),[11],9%
same,Population Tubulin-Different-Phenotype (%),[11],2%
same,Total Cell Count,[11],354
same,Population Apoptotic (%),[12],83%
same,Population Fragmented Nuclei (%),[12],12%
same,Population Healthy Nuclei (%),[12],77%
same,Population Hoechst High Intensity Objects (%),[12],1%
same,Population Membrane Permeable-Phenotype (%),[12],5%
same,Population Mitochondria Different-Phenotype (%),[12],4%
same,Population Mitotic Cells (%),[12],16%
same,Population Normal (%),[12],98%
same,Population Tubulin-Different-Phenotype (%),[12],4%
same,Total Cell Count,[12],189
